# Compounds with a hit are over-represented: about 4.1% of the library has one in this group of screens.
# KCNQ1 pot: potentiates or activates the human KCNQ1 potassium channel; hit rate 0.35% among 310,000; CHO-K1 KCNQ1, thallium flux FluxOR fluorescence; stronger effect = higher value; B-score at 10 µM; P51787;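 active means fluorescence ratio B-score, a plate-corrected score, at least three library SD, with initial intensity B-score within 5 SD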
#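 assay system = KCNQ1-transfected CHO-K1 cells | medium = assay buffer with matched DMSO | probe or stimulus = depolarizing K+/Tl+ stimulus, K2SO4 and Tl2SO4 each 12.5 mM in 5x stock | dosing = single dose | incubation = dye 90 min, compound 20 min, room temperature | detection = kinetic FluxOR fluorescence, 10 s baseline plus 110 s post-stimulus | evaluation = ratio B score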
# KCNK3 block: human KCNK3 channel inhibition, primary screen; O14649; CHO-KCNK3 thallium flux, FluxOR fluorescence; stronger effect = lower value; B-score at 10 µM; hit rate 0.84% among 340,000; AID 602410;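 active means B-score under library mean minus 4 SD, starting fluorescence ratio at most library mean plus 5 SD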;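 further: more negative B-score means stronger inhibition of thallium flux through KCNK3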
# Target sequence (O14649 whole entry, looked up): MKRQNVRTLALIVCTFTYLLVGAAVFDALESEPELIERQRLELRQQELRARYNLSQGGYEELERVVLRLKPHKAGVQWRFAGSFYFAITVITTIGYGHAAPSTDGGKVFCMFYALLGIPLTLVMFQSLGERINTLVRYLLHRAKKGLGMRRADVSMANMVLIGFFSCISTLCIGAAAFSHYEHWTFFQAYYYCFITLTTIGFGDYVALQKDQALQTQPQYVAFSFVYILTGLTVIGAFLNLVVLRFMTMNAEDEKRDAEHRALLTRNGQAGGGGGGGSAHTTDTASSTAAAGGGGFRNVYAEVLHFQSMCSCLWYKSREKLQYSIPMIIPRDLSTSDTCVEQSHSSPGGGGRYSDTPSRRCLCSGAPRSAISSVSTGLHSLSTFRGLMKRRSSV
# KCC2 mod: modulators of human KCC2 chloride dependent transport; Q9H2X9; B-score of Tl+ flux slope (higher = more flux/activation; lower = inhibition) at 10 µM; KCC2 cells, thallium flux FluoZin-2 fluorescence; AID 1456; hit rate 2.2% among 190,000;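 active means thallium flux slope and its plate-corrected score both differing from the plate sample mean at a set confidence after two filtering rounds, in either direction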;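 further: slope of fluorescence scaled to starting intensity during 10 to 20 s after thallium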
# hERG protect: shields human hERG channel from block by proarrhythmic agents | CHO-hERG, FluxOR thallium flux, dofetilide IC70 present | Q12809 | activation (rescue from dofetilide block), less the hit threshold, % at 10 µM | hit rate 0.51% among 310,000;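 active means activation above the mean of controls blocked by dofetilide plus 5 SD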;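 further: thallium influx through hERG after potassium depolarization seen as dye fluorescence rise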
# KCNK9 inh: blocks the human KCNK9 two-pore domain potassium channel; Q9NPC2; HEK293 KCNK9, FluxOR thallium flux fluorescence; stronger effect = lower value; B-score at 10 µM; hit rate 1.2% among 310,000; AID 488922;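 active means ratio B-score over 3 SD below the library mean, with starting fluorescence within 5 SD of its mean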;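 further: negative B-score means less thallium flux so channel inhibition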
# KCNQ1 block: blocks the human KCNQ1 potassium channel; CHO-K1 KCNQ1, FluxOR thallium flux fluorescence; stronger effect = higher value; P51787; B-score at 10 µM; AID 2642; hit rate 1.3% among 310,000;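 active means compounds whose thallium flux B-score, printed positive for inhibition, exceeds three library SD while starting fluorescence stays within three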;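 further: channel opened by potassium depolarization with thallium stimulus after 20 min compound exposure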
# The depositor's hits bear a star; i = inactive; / = not tested or not shown.
SMILES,KCNQ1 pot,KCNK3 block,KCC2 mod,hERG protect,KCNK9 inh,KCNQ1 block
CC(NNC(=S)N1CCN(c2ccccn2)CC1)c1nccc2ccccc12 (stereo not given),/,i,/,/,/,/
Cc1cccc(-n2c(-c3csc(C)c3C)n[nH]c2=S)c1,i,i,3.9,-6,i,i
Cc1ccc(NC(=O)c2cc3cc(OC(F)(F)F)ccc3[nH]2)cc1,i,/,-0.54,-3,i,6*
O=C(NCCC1=CCCCC1)c1ccc(Br)o1,i,i,/,-13,i,i
C[C@H](NC(=O)c1nc[nH]c1C(=O)N1CCc2ccccc2C1)C(=O)OCc1ccccc1,i,i,-1.7,-20,i,6*
N#Cc1c(N)n(C2OC(CO)C(O)C2O)c2ncnc(N)c12 (stereo not given),/,i,/,/,/,/
Cn1nnnc1SC(C(=O)Nc1cccc(C(F)(F)F)c1)c1ccccc1 (stereo not given),i,i,0.76,-11,-7*,i
COc1ccc(NC(=O)CCc2nnc3ccc(N4CCN(c5cccc(OC)c5)CC4)nn23)cc1,i,i,/,-25,i,i
CN(C)S(=O)(=O)c1ccc(C(=O)OCC(=O)c2csc(N3CCCCC3)n2)cc1,/,i,/,/,/,/
CC(OC(=O)Cc1ccc(Br)cc1)C(=O)NC1CCCC1 (stereo not given),/,i,/,/,/,/
N#Cc1c(-c2ccc(Cl)cc2)c(-c2ccc(Cl)cc2)nn(CCOC(=O)CCC(=O)O)c1=O,/,i,/,/,/,/
Cc1ccc(S(=O)(=O)N(C)c2ccc(OCC(=O)Nc3nc(-c4ccccc4)cs3)cc2)cc1,i,i,0.29,-12,-7.2*,i
OCC1OC(n2cnc3c(/C=C(\O)c4ccccc4)ncnc32)C(O)C1O (stereo not given),/,i,/,/,/,/
CCOC(=O)c1c(NC(=O)c2cccs2)sc(C(=O)N(C)C)c1C,i,i,/,-7,i,i
CC(NC(=O)C1CCN(C(=O)c2ccc(F)cc2)CC1)c1ccc(S(N)(=O)=O)cc1 (stereo not given),/,i,/,/,/,/
Fc1cnc(N2CCOCC2)nc1N1CCc2ccccc21,i,i,-3.3*,-3,i,i
C=CCNc1nc(Nc2ccc([N+](=O)[O-])cc2)nc(N2CCCC2)n1,i,i,-1.2,-20,i,8*
N#C/C(=C\c1ccc(N2CCOCC2)o1)C(=O)NCC1CCCO1 (stereo not given),i,i,i,-17,i,9*
CCN(CC)c1ccc(S(=O)(=O)N2CCOCC2)cc1NC(=O)CN1C(=O)NC2(CCC(C)CC2)C1=O (stereo not given),i,i,/,-6,i,i
C=C1CC[C@@H]2[C@](C)(CO)[C@H](O)CC[C@@]2(C)[C@@H]1C/C=C1/C(=O)OCC1O (stereo not given in full),/,i,/,/,/,/
Cc1ccc(C)c(S(=O)(=O)C(C#N)c2nc3ccccc3nc2N2CCOCC2)c1 (stereo not given),i,i,-1.5,-6,i,i
Cc1c(-c2ccccc2)nc2ccccc2c1C(=O)OCC(=O)Nc1ncc(C(F)(F)F)cc1Cl,i,i,-0.15,-10,i,9*
Cc1ccc2nc(N(CCCN(C)C)C(=O)c3cc(-c4cccs4)nc4ccccc34)sc2c1,i,i,/,-31,i,8*
Cn1c(C(=O)N2CCc3ccccc3C2)cc2oc3ccccc3c21,i,i,-1,-2,i,i
Cc1ccc(Cc2nnc(SCC(=O)Nc3ccccc3)n(N)c2=O)cc1,i,i,/,-6,i,i
SMILES,KCNQ1 pot,KCNK3 block,KCC2 mod,hERG protect,KCNK9 inh,KCNQ1 block
CC1(C)C2CCC1(C)C(OCC[N+](C)(C)CC(=O)OC1CCCCC1)C2 (stereo not given),i,i,0.081,-7,i,7*
COc1ccc(/C=N/n2c(C3CCCCC3)n[nH]c2=S)c(OC)c1,i,i,/,-2,i,i
COc1cccc(CNC(=O)CCCc2c[nH]c3ccccc23)c1,i,i,/,-8,i,i
COc1ccc(-c2nn(-c3ccccc3)cc2C(=O)Nc2nccs2)cc1,i,i,0.23,-6,i,i
CC(=O)/C(=N/Nc1ccccc1[N+](=O)[O-])N1CCCc2ccccc21,i,i,-0.79,-8,-7.1*,7*
FC(F)Sc1ccc(NC(=S)NC2CCC(NC(=S)Nc3ccc(SC(F)F)cc3)CC2)cc1 (stereo not given),i,i,1,-5,i,i
CCOC(=O)C1CCN(S(=O)(=O)c2cccc3nonc23)CC1,i,i,0.12,14*,i,i
Cc1c(NC(=O)/C(C#N)=C/c2ccc(-c3ccccc3Cl)o2)c(=O)n(-c2ccccc2)n1C,i,i,-2.1,-6,i,i
FC(F)c1nnc2c(Cl)cc(C(F)(F)F)cn12,i,i,0.0087,6.4*,i,i
COC(=O)c1sccc1NC(=S)N1CCN(c2ccccc2)CC1,i,i,0.0013,-6,i,i
O=C1CC(c2ccccc2)(c2ccccc2)c2ccccc21,/,i,/,/,/,/
O=C(NN=C(Cc1ccccc1)Cc1ccccc1)c1ccc(F)cc1,i,i,7.7*,-6,i,i
O=C(CCC1CCCCC1)Nc1cc(Cl)ccc1N1CCOCC1,/,-9*,/,/,/,/
CCOC(=O)[C@@H]1[C@H]2COc3ccccc3[C@H]2N2C(=O)N(c3ccc(C)cc3)C(=O)[C@]12C,i,i,/,-7,-6.7*,i
COc1ccc(-c2nnc(Nc3nc4c(OC)cccc4s3)o2)cc1,50*,i,9.5*,12*,i,i
O=C(NNc1ccccc1Br)C(O)(c1cccc(C(F)(F)F)c1)c1cccc(C(F)(F)F)c1,i,i,-0.25,-6,-8.3*,i
COC(=O)c1cc(=O)n(Cc2ccc3c(c2)OCO3)c(=Nc2ccc(F)cc2)s1,i,i,1,-8,-8*,6*
O=C(COC(=O)C1CCN(S(=O)(=O)c2cccs2)CC1)c1cc2ccccc2o1,i,i,-0.2,-9,-7.8*,i
CN(C)S(=O)(=O)c1cccc(C(=O)Nc2cc(S(=O)(=O)N3CCOCC3)ccc2N2CCCC2)c1,/,i,/,/,/,/
O=C1ON=C(c2cccc([N+](=O)[O-])c2)/C1=C/c1ccc(O)cc1,i,i,-0.18,-25,i,7*
Cc1sc(NC(=O)c2cccs2)c(C(=O)OC(C)C)c1C,i,i,0.8,-4,i,i
CCOC(=O)c1ccc(NC(=S)NNC(=O)c2cc(-c3cccnc3)nc3ccccc23)cc1,i,i,/,-22,i,10*
O=C(CC(=O)c1ccccc1O)c1ccc(F)cc1,i,i,24*,-3,i,i
